Measurements of several laboratories.
Compare with care: the assays were run in different laboratories.
HIPK4: Homeodomain-interacting protein kinase 4 (HIPK4, Homo sapiens, UniProt Q8NE63)
WEE2: Wee1-like protein kinase 2 (WEE2, Homo sapiens, UniProt P0C1S8)
MAOA: Amine oxidase [flavin-containing] A (MAOA, Homo sapiens, UniProt P21397)

Compound | target | test | conditions | endpoint | result
O=C(O)c1ccc2c(c1)nc(Nc1ccc(Cl)cc1)c1ncncc12 | HIPK4 | enzyme activity, inhibitor, radiometric | 1 µM | remaining activity | 62%
COc1cc(Cl)c(C(=O)N[C@@H](CN[C@H]2CC[C@@H](N)CC2)Cc2ccc(C#N)cc2)cc1-c1ccc(CN[C@H](C)c2ccc(C)cc2)o1 | Cyclin-dependent kinase-like 4 (CDKL4, Homo sapiens, UniProt Q5MAI5) | enzyme activity, inhibitor | 1 µM | remaining activity | 90%
CN(C(=O)n1cnc(-c2ccc[n+]([O-])c2)c1)C1CCCCC1 | Fatty-acid amide hydrolase 1 (Faah, Rattus norvegicus, UniProt P97612) | enzyme activity, inhibitor |  | kinact/KI | 1240 M⁻¹ s⁻¹
O=C(O)c1ccc2c(c1)nc(Nc1ccccc1)c1ccncc12 | Homeodomain-interacting protein kinase 3 (HIPK3, Homo sapiens, UniProt Q9H422) | enzyme activity, inhibitor, radiometric | 1 µM | remaining activity | 20%
Cc1ccc(C(=O)Nc2ccc(CN3CCN(C)CC3)c(C(F)(F)F)c2)cc1C#Cc1cnc2cccnn12 | WEE2 | enzyme activity, inhibitor | 23.5 nM | remaining activity | 96%
O=C(O)c1ccc2c(c1)nc(Nc1cccc(F)c1)c1ccncc12 | HIPK4 | enzyme activity, inhibitor, radiometric | 1 µM | remaining activity | 1%
CCOc1ccc(C(=O)Nc2ccc(OC(F)(F)F)cc2)cc1OCC | MAOA | enzyme activity, inhibitor | 1 µM, 20 min | inhibition | 5%
O=C(O)c1ccc2c(c1)nc(NCCc1cccc(F)c1)c1ccncc12 | HIPK4 | enzyme activity, inhibitor, radiometric | 1 µM | remaining activity | -10%
CCCOc1ccc(OC)c(F)c1C(=O)c1ccc(C(=O)N[C@@H]2CNC[C@H]2NC(=O)c2ccc3[nH]ncc3c2)cc1 | Ribosomal protein S6 kinase alpha-1 (Rps6ka1, Rattus norvegicus, UniProt Q63531) | enzyme activity, inhibitor | 0.1 µM | remaining activity | 119%
Cc1nc2ccc(NC(=O)CCNC(=O)CCCc3ccc(CC(C(=O)O)C(=O)O)cc3)cc2s1 | L-lactate dehydrogenase A chain (LDHA, Homo sapiens, UniProt P00338) | binding, SPR |  | residence time | 0.94 s
O=C(Nc1ccc(Br)cc1)c1ccccn1 | MAOA | enzyme activity, inhibitor | 1 µM, 20 min | inhibition | 48%
Nc1ncnc2occ(-c3ccc(NC(=O)Nc4cc(C(F)(F)F)ccc4F)cc3)c12 | WEE2 | cell-free assay, inhibitor | 20 µM | remaining signal | 99%
O=C(Nc1ccc(C(F)(F)F)cc1)c1cc2ccccc2cc1O | MAOA | enzyme activity, inhibitor | 1 µM, 20 min | inhibition | -12%
NNCCc1ccc(NC(=O)CCCc2ccccc2)cc1 | MAOA | enzyme activity, inhibitor |  | KI (inactivation) | 2600 nM
COc1cc([N+](=O)[O-])ccc1NC(=O)c1ccc2c(c1)OCO2 | MAOA | enzyme activity, inhibitor | 1 µM, 20 min | inhibition | 1%
CC[C@H](C)[C@H](NC(=O)[C@H](CC(=O)O)NC(=O)[C@@H](NC(=O)[C@H](Cc1ccccc1)NC(=O)[C@H](C)NC(=O)[C@H](Cc1ccccc1)NC(=O)[C@@H]1CCCN1C(=O)[C@H](C)NC(=O)[C@@H](NC(=O)[C@H](CO)NC(=O)[C@H](Cc1ccccc1)NC(=O)[C@H](CCCNC(=N)N)NC(=O)[C@H](CCCNC(=N)N)NC(=O)[C@@H](N)CC(C)C)[C@@H](C)O)[C@@H](C)CC)C(=O)N[C@@H](CC(N)=O)C(=O)N[C@@H](CC(=O)O)C(=O)N[C@H](C(=O)N[C@H](C(=O)N[C@@H](CC(N)=O)C(=O)N[C@@H](Cc1ccccc1)C(=O)O)[C@@H](C)CC)C(C)C | Integrin alpha-V/beta-3 (Homo sapiens, UniProt P05106+P06756) | binding, BLI |  | kon | 1e+06 M⁻¹ s⁻¹
